# The list is not random: actives were taken first. Their share in the collection is about 2.4%.
# DNA FID counter – counter-screen for HCV NS3 helicase inhibitors: DNA intercalator displacement | DNA fluorescent intercalator displacement, fluorescence | inhibition, % at 7.9 µM | 0.17% of 290,000 active | AID 1845; in the data active means inhibition above about 37%;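 further: 0% = vehicle and 100% = reference compound; higher means more ethidium bromide displaced from hairpin DNA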
# ANO1 activ – activates or potentiates the mouse TMEM16A chloride channel; HEK293 TMEM16A/YFP-H148Q/I152L, iodide quench fluorescence; active compounds read low; 0.3% of 340,000 active; B-score at 10 µM;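 active means fluorescence-ratio B-score plate-corrected deviation score at least 3 library SD below zero, with starting fluorescence score within 5 deviations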;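 further: channel opened by trigger with iodide after compound preincubation; score built on the fluorescence ratio of max minus min over baseline; more negative score means more quench and so TMEM16A activation or potentiation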
# ANO1 block – mouse TMEM16A channel inhibition, primary screen; Q8BHY3; HEK293 TMEM16A/YFP iodide influx fluorescence, ionomycin; normalized B-score (activity score, 25-100; higher = stronger inhibition) at 10 µM; 1.2% of 310,000 active;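 active means ratio plate-corrected score three or more library SD toward inhibition, starting fluorescence score within five deviations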;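 further: score derived from kinetic fluorescence span divided by baseline fluorescence per well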
# Apaf1 inhib – inhibitors of human Apaf-1 apoptosome. 0.71% of 330,000 active. O14727. reconstituted apoptosome caspase-3 activity, DEVD-Rh110 fluorescence. inhibition, % at 20 µM. AID 489030; active means inhibition of at least 40% at 20 µM;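 further: plate controls were DMSO wells for no effect and DEVD-CHO caspase inhibitor wells for full effect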
#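 Material: reconstituted apoptosome with Apaf-1, cytochrome c, caspase-9, procaspase-3, dATP / Buffer or medium: pH 7.5 Hepes buffer with CHAPS, BSA, DTT / Also added: cytochrome c with DEVD-Rh110 / Schedule: compound with Apaf-1, dATP, procaspase-3 30 min, then 50 min reaction, room temperature / Technique: rhodamine 110 fluorescence at Ex 480/Em 540 nm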
# UBC13 inh – blocks human UBC13 polyubiquitin chain formation | TR-FRET | inhibition, % at 20 µM | AID 485273 | 0.47% of 330,000 active | P61088; in the data active means inhibition above about 45%, passing the limit was not always enough; inconclusive means no clear call, values can overlap the other calls
# Target sequence (P61088 whole entry, looked up): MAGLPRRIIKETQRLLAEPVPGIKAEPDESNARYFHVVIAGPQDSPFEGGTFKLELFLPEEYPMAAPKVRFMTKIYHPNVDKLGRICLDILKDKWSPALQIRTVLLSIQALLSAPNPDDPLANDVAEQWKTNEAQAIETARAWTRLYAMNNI
# * = called active by the depositor; i = inactive; ? = inconclusive; . = no result given.
SMILES,DNA FID counter,ANO1 activ,ANO1 block,Apaf1 inhib,UBC13 inh
CCOC(=O)[C@H]1[C@H]2COc3ccc(Br)cc3[C@@H]2N2C(=O)c3ccc(Cl)cc3NC(=O)[C@@]12C,.,i,i,7,-7
OCC1(Cc2cccc(C(F)(F)F)c2)CCN(Cc2cc3ccccc3o2)CC1,15,i,i,27,19
C/C(=N\Nc1ccc([N+](=O)[O-])cc1)c1ccc(N)cc1,-1,i,i,.,.
COC(=O)c1ccccc1S(=O)(=O)N1CCC(C(=O)OC(C)C(=O)Nc2ccc(NC(C)=O)cc2)CC1 (configuration not stated),-26,i,i,-5,5
COc1ccc(S(=O)(=O)c2ccc(O)cc2)cc1,-1,i,i,0,6
COc1ccc(Br)cc1S(=O)(=O)N1CCCc2ccccc21,-10,i,i,4,6
COc1ccc2cc(C(N)=O)c(=Nc3ccc(C)cc3)oc2c1,-9,-7.7*,i,13,1
Cc1cc(C)c(Nc2cc(S(=O)(=O)O)c(N)c3c2C(=O)c2ccccc2C3=O)c(C)c1,44*,i,i,.,.
CCOC(=O)CSC1=C(C#N)C(=O)NC(c2ccc(OC)c(OC)c2)S1 (configuration not stated),2,i,25*,4,-10
CCSc1ccccc1C(=O)NCCc1ccccc1,-9,i,i,3,5
C/C(=C\C(=O)c1ccccc1)Nc1ccc(Br)c(Cl)c1,.,i,25*,0,20
FC(F)C(F)(F)C(F)(F)C(F)(F)c1cc(-c2ccccc2)n[nH]1,-7,i,100*,11,-2
CCCCn1ccnc1C(=O)c1cccc(S(=O)(=O)N2CC(C)CC(C)C2)c1 (configuration not stated),-29,i,100*,10,6
CCOC(=O)NNc1ccc2nonc2c1[N+](=O)[O-],0,i,i,96*,-82
COc1cccc(NC(=O)CN2C(=O)NC(C)(CCC(C)C)C2=O)c1 (configuration not stated),-8,i,i,11,-2
Cc1cc(OCC(O)CNC(C)c2ccccc2)ccc1C(C)C (configuration not stated),41*,i,i,21,26
O=[N+]([O-])c1ccc(Cl)c(/C=N/n2c(COc3ccccc3)n[nH]c2=S)c1,-1,i,i,4,0
OCc1cn(-c2ccccc2)nc1-c1ccc(-c2nn(-c3ccccc3)cc2CO)cc1,-8,i,i,6,13
Cc1cc(C)c(C(=O)CSc2nnc(-c3ccccc3Br)o2)cc1C,-8,-5*,.,.,.
O=S(=O)(NC1CCCCC1N1CCN(c2ccccc2F)CC1)c1ccc(Cl)cc1 (configuration not stated),16,-40*,i,15,-2
CCc1cc2c3c(c1)/C(=C1/SC(N)=NC1=O)C(=O)N3C(C)(C)C=C2C,1,i,100*,12,-23
CCOC(=O)c1cc(-c2ccc(C#N)cc2)nc2c1c(C)nn2CCC#N,-2,i,i,8,22
COCCn1c(N)c(C(=O)NCc2cccs2)c2nc3ccccc3nc21,-7,i,i,95*,21
CC/C(=N/N=C(/CC)c1ccc(O)cc1)c1ccc(O)cc1,.,i,i,6,3
CCOC(=O)C1CCCN(C(=O)c2ccc3c(c2)N(C)C(=O)/C(=C/c2ccccc2Cl)S3)C1 (configuration not stated),-67,i,i,36,-3
SMILES,DNA FID counter,ANO1 activ,ANO1 block,Apaf1 inhib,UBC13 inh
Cn1c(=O)c2c(ncn2CC(=O)Nc2nc(-c3ccccc3Cl)cs2)n(C)c1=O,-1,-10*,i,20,-8
CC(C)=CCc1c(O)cc2oc3c(CC=C(C)C)c(O)c(O)c(CC=C(C)C)c3c(=O)c2c1O,.,i,100*,-8,-46
Cc1ccc(NC(=S)NNc2ncc(C(F)(F)F)cc2Cl)c(C)c1,-14,i,i,14,-18
CN(C)c1ccc(NC(=S)c2ccc3ccccc3n2)cc1,20,i,i,20,-55
C=CCn1c(COc2cccc3cccnc23)nnc1SCC(=O)O,-6,-10*,i,-13,1
COc1ccc(/C=C(/C(=O)c2cccs2)N2C=CC=CC2=C(C#N)C#N)cc1,-4,-5*,.,.,.
O=C(O)c1cc(-c2ccc(-c3c(-c4ccc5c(c4)OCO5)noc3-c3ccsc3)cc2)nc2ccccc12,31,i,100*,.,.
C#CCOCCOCCOCCNc1nc(N2CCN(C(=O)Cn3cc(CC(C)O)nn3)CC2)nc(N2CCN(C(=O)[C@H](CCCCN)n3cc(CCC(=O)O)nn3)CC2)n1 (some centres not stated),-23,i,i,5,-3
COc1ccc(OC)c(S(=O)(=O)NC2CCSc3ccccc32)c1 (configuration not stated),-25,i,i,11,-1
O=C(/C=C/c1ccc(Cl)cc1)NCCSc1ccccc1,-6,i,i,-9,2
COc1ccc(CC(=O)N/N=C/c2cccn2-c2ccc([N+](=O)[O-])cc2)cc1OC,-22,-12*,i,-3,-2
CCCc1nnc(SCC(=O)N2CCCC(C)C2)n1CCOC (configuration not stated),-5,i,i,-4,-3
O=C(NNC(=O)c1ccccc1OCc1ccccc1)c1ccccc1O,-34,i,i,1,-12
COc1ccccc1OCc1nnc(SCC(=O)c2cc(Cl)ccc2OC)o1,-10,i,100*,22,-11
CCNC(=S)N1CCC(Cc2ccccc2)CC1,-18,-4.8*,i,4,0
COC(=O)c1sc(S(=O)(=O)N2CCCCC2C)c(C(=O)OC)c1C (configuration not stated),.,i,.,2,1
CCCOc1ccc(N)cc1N,9,i,i,91*,-50
Cn1c(Sc2ccc(Cl)cc2)c(C=O)c2ccccc21,-4,i,i,16,25
COc1ccc(OCC(O)Cn2c(=N)n(Cc3ccccc3)c3ccccc32)cc1 (configuration not stated),48*,i,i,27,19
COc1ccc2c(CCNC(=O)Nc3ccccc3)c[nH]c2c1,4,i,i,2,42
CCCC[n+]1c2ccccc2cc2ccccc21,38*,i,i,26,-3
CCC(=O)NNC(=S)NC(=O)c1ccc(C)cc1,2,i,i,-10,1
O=C(NCCO)Nc1ccc2nc(-c3ccco3)c(-c3ccco3)nc2c1,24,.,i,71*,45
O=[N+]([O-])c1ccc(N=Nc2ccc(O)cc2O)cc1,-2,i,100*,7,-273
CN(C)S(=O)(=O)Oc1cccc(C(=O)Nc2ccc(Cl)cc2)c1,-6,i,100*,10,11
